Screening results (PubChem)
FGF22 binding = binders of human FGF22 protein, primary screen, FGF22 synaptogenesis inhibitor project, biophysical, thermal shift, single point; 1.5% of 340,000 active; activity (Tm shift, normalised), % at 9.99 µM; recombinant FGF22 thermal shift, SYPRO orange fluorescence; percent of sucrose octasulfate shift, DMSO zero; Fibroblast growth factor 22 (Homo sapiens), Q9HCT0; AID 651658, 2012;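 active means mean Tm shift, scaled 0 neutral to 100 positive control, at about 1.3% or above, every replicate too, limit read from the data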
Target sequence (Q9HCT0 whole entry, looked up): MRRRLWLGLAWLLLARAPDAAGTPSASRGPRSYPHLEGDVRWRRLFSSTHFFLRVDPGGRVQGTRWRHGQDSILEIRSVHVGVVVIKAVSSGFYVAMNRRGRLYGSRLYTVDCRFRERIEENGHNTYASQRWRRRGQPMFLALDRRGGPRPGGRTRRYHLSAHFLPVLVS
PGC1a acetyl inh = inhibitors of PGC1a acetylation signal, primary screen, cell-based, U2OS, AlphaScreen, inhibitor mode; AlphaScreen anti-acetyl-lysine; with virally co-expressed GCN5 acetyltransferase; 0.17% of 350,000 active; inhibition, % at 15.6 µM;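 active means every replicate shows inhibition of at least 40%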;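 further: 0% = neutral control wells and 100% = positive control wells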
ERAP1 HTS inh = human ERAP1 aminopeptidase inhibitors, primary screen, biochemical, single point, plate reader; Endoplasmic reticulum aminopeptidase 1 (Homo sapiens), Q9NZ08; recombinant ERAP1, Leu-AMC fluorescence, 60 min; inhibition, % at 10.7 µM; 0.15% of 340,000 active; AID 652197, 2013;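 active means mean replicate inhibition of at least 30%, or all replicates individually reaching that 30% level; inactive means mean below 30% and not every replicate reaching it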;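 further: 0% = neutral control wells and 100% = L-leucinethiol positive control wells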
SIRT5 block = SIRT5 desuccinylase inhibitors, primary screen, biochemical, fluorescence imaging, single point, set 5. Purified SirT5, succinyl-peptide AMC, trypsin-coupled fluorescence. inhibition, % at 15 µM. 1.1% of 330,000 active. AID 652115, 2013; in the data active means inhibition above about 15%
FN deposit inh = inhibitors of fibronectin matrix deposition, primary screen, AH1F cells, Alexa488-fibronectin fluorescence, plate reader | inhibition, % at 12.6 µM | AH1F fibroblasts, overnight | 0.086% of 350,000 active;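 active means mean inhibition across replicates of 30% or more, regardless of how many single replicates reach that level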;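 further: positive control wells lacked labelled fibronectin entirely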
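material = AH1F fibroblast monolayer depositing Alexa488-labelled fibronectin into matrix | amount = 10000 AH1F cells/well | buffer or medium = DMEM plus 2% serum, read in PBS | incubation = 1 h cell adhesion before compound, then overnight fibronectin incubation | detection = fluorescence at 485 nm excitation, 525 nm emission | evaluation = percent inhibition as loss of matrix-bound fibronectin fluorescence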
The depositor's hits bear a star; x = not tested or not shown; ! = not active in a repeat. Hits are enriched below; roughly 2.2% of the tested compounds scored in any of these assays.

SMILES	FGF22 binding	PGC1a acetyl inh	ERAP1 HTS inh	SIRT5 block	FN deposit inh
C[C@H](CO)N1C[C@H](C)[C@@H](CN(C)C(=O)Nc2ccccc2)OCc2cnnn2CCCC1=O	0	1	-1	-1	3
CN(C)C(=O)C[C@@H]1C=C[C@@H](NC(=O)C2CCC2)[C@H](CO)O1	0	-3	-1	1	3
COc1ccccc1S(=O)(=O)Nc1cc(S(=O)(=O)N2CCCCC2)ccc1N1CCOCC1	0	-2	-2	17*	6
COc1ccc(-c2cnc3c(c2)C(=O)N([C@@H](C)CO)C[C@H](C)[C@H](CN(C)C(=O)Cc2ccncc2)O3)cc1	0	1	3	-1	x
CCCNC(=O)N1C[C@@H](C)[C@H](OC)CN(C)C(=O)c2cc(NC(=O)C3CCC3)ccc2OC[C@H]1C	x	-10	x	x	-8
Cc1ccc(S(=O)(=O)N(C)C[C@@H]2OCCCC[C@H](C)Oc3ccc(NS(=O)(=O)c4ccc(F)cc4)cc3C(=O)N([C@@H](C)CO)C[C@H]2C)cc1	0	-2	2	19*	-6
O=C(COC(=O)/C=C/c1ccc(Cl)cc1)NC1CC1	0	3	2	21*	-1
CC[C@H](C)C1OC(=O)[C@@H](C)[C@@H](CC)NC(=O)[C@H](C)N(C)C(=O)C(C)(C)C(=O)C(C)NC(=O)[C@H](Cc2ccc(OC)cc2)N(C)C(=O)[C@H](C(C)C)N(C)C(=O)CNC(=O)[C@H](CC(C)C)N(C)C(=O)CNC1=O (stereo not given in full)	x	74*	x	x	x
CC(C)NC(=O)N(C)C[C@@H]1OCCCC[C@@H](C)Oc2ccc(N(C)C)cc2C(=O)N([C@@H](C)CO)C[C@@H]1C	-1	5	1	3	0
COc1ccc2c3c([nH]c2c1)[C@@H](CO)N(C(C)=O)CC31CCN(C(=O)Nc2c(C)noc2C)CC1	0	13	-1	-4	x
Cc1ccc(SCCC(=O)NNC(=O)c2ccccc2F)cc1	43*	-1	-1	x	2
O=C1CC(N2CCC(c3nc4ccccc4[nH]3)CC2)C(=O)N1c1ccccc1F (stereo not given)	0	-10	-2	18*	-10
C[C@@H]1CN([C@@H](C)CO)C(=O)c2cccc(NC(=O)Nc3ccc(F)cc3)c2O[C@H]1CN(C)C	0	1	-1	-3	5
COc1ccc(-c2ccc3c(c2)[C@@H]2[C@@H](CCN2S(=O)(=O)c2ccc(F)cc2)[C@H](CO)N3C)cc1	0	-6	3	16*	8
CCSc1nnc(NC(=O)Cc2cccc(OC)c2)s1	x	7	x	x	-6
CCCNC(=O)N1C[C@@H](O)COC[C@@H]2O[C@@H](CC(=O)NCCCN3CCOCC3)CC[C@H]21	0	11	-3	1	-12
Cc1ccnc(NS(=O)(=O)c2ccc(NC(=O)/C=C/c3cccs3)cc2)n1	44*	x	-1	1	-8
OCCCNC(=S)Nc1ccc(Oc2ccccc2)cc1	44*	x	4	2	-6
S=c1nn[nH]c2ccccc12	43*	-3	0	x	7
COc1ccc(NC(=O)CSc2nnc3ccc(-c4cccnc4)nn23)cc1OC	0	x	5	17*	3
CCC(=O)N[C@@H]1CC[C@H](CCn2cc(C3CC3)nn2)O[C@@H]1CO	0	1	0	-1	5
COCCNCC(=O)C12CC3CC(CC(C3)C1)C2	0	4	-1	23*	x
COc1ccc2c3c(n(C)c2c1)[C@H](CO)N(C(=O)c1ccccn1)CC31CCN(C(C)=O)CC1	0	0	-4	1	x
O=C(O)c1cc(N2N=C(C(F)(F)F)/C(=C/C=C/c3ccco3)C2=O)ccc1Cl	x	-11	33*	63*	0
COc1cc(C2NC(=S)NC3=C2CCc2ccccc23)cc(OC)c1OC (stereo not given)	0	x	-2	-1	2
CCOc1ccc(CN2CCN(C(=O)c3cccc(F)c3)CC2)cc1	0	4	1	19*	x
C[C@@H]1CN([C@@H](C)CO)C(=O)Cc2cc(NC(=O)Nc3cccc4ccccc34)ccc2O[C@H]1CN(C)C	0	4	-4	5	x
